We go through nine molecules from ChEMBL document CHEMBL3091378, “Design, synthesis and biological evaluation of α-substituted isonipecotic acid benzothiazole analogues as potent bacterial type II topoisomerase inhibitors” (Bioorg Med Chem Lett, 2013).

One series relates to Streptococcus pyogenes. Description: Antibacterial activity against Streptococcus pyogenes ATCC 51339 assessed as growth inhibition after 16 to 20 hrs by broth microdilution method. The series is classed as functional. In a few lines:
(§1)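 Broth microdilution susceptibility testing following the CLSI M7-A7 standard; MIC determined.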

A short description of series [1]: Inhibition of Escherichia coli DNA gyrase ATPase subunit A2B2 after 60 mins by malachite green staining assay. In a few lines: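 E. coli gyrase A2B2, 10 nM, with 0.08 mg/mL DNA in 35 mM Tris pH 7.5, 24 mM KCl, 2 mM MgCl2, 6.5% glycerol, 0.1 mg/mL BSA, 2 mM DTT, 5% DMSO. Started with 1 mM ATP, 30 °C for 60 min. Phosphate read with malachite green at 600 nm after 5 min. IC50 taken against no-compound and no-enzyme controls.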

Series [2] can be described thus: Solubility of the compound in PBS at pH 7.4 after 24 hrs by turbidimetric analysis. The format is physicochemical. In a few lines:
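Doubling dilutions in DMSO diluted 20-fold into 100 mM PBS pH 7.4, equilibrated 24 h at room temperature, absorbance read at 620 nm. Value is the highest concentration with no measurable precipitate.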

For another series, the system named is Haemophilus influenzae. The series can be described thus: Antibacterial activity against Haemophilus influenzae ATCC 49247 assessed as growth inhibition after 16 to 20 hrs by broth microdilution method. The series is classed as functional. The method, boiled down: as §1
In general terms: In broth dilution the organism is exposed to a series of concentrations in liquid medium.

Another series concerns Staphylococcus aureus. Description: Antibacterial activity against Staphylococcus aureus ATCC 29213 assessed as growth inhibition after 16 to 20 hrs by broth microdilution method. The series is classed as functional. In a few lines:
as §1

The test system of a further series is Enterococcus faecalis. Description: Antibacterial activity against Enterococcus faecalis ATCC 29212 assessed as growth inhibition after 16 to 20 hrs by broth microdilution method. The format is functional. In a few lines: as §1
A further series addresses DNA gyrase (Staphylococcus aureus, UniProt P0A0K8+P20831). The series can be described thus: Inhibition of Staphylococcus aureus DNA gyrase ATPase subunit GyrA2/GyrB2 after 60 mins by malachite green staining assay. The series is classed as protein-complex assay. The method, boiled down:
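S. aureus gyrase A2B2, 10 nM, with 0.08 mg/mL DNA in 40 mM HEPES pH 7.6, 10 mM Mg acetate, 0.5 M K glutamate, 0.01 mg/mL BSA, 2 mM DTT, 5% DMSO. Reaction started with 1 mM ATP and run 60 min at 30 °C. Malachite green absorbance read at 600 nm. IC50 derived using no-compound and no-enzyme controls.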

The nature of series [3]: Intrinsic clearance in mouse liver microsomes at 10 uM by LC-MS analysis. The series is classed as ADME, Microsome. The note with it: read-out: CLH. In a few lines: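 Compound at 10 μM, duplicate, 0.1% DMSO, with mouse liver microsomes at 1 mg/mL protein. Started with 1 mM NADPH and stopped at 0, 10, 30 and 60 min. Acetonitrile extracts analysed by LCMS. T1/2 taken from the slope of peak area over time, then converted to intrinsic clearance.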
A general note: Liver microsomes are vesicles of endoplasmic reticulum, rich in cytochrome P450 enzymes.

Converted amounts (≈) assume the structure as drawn. Some results are limits rather than exact numbers.

DNA gyrase, sequence (P0A0K8 whole entry): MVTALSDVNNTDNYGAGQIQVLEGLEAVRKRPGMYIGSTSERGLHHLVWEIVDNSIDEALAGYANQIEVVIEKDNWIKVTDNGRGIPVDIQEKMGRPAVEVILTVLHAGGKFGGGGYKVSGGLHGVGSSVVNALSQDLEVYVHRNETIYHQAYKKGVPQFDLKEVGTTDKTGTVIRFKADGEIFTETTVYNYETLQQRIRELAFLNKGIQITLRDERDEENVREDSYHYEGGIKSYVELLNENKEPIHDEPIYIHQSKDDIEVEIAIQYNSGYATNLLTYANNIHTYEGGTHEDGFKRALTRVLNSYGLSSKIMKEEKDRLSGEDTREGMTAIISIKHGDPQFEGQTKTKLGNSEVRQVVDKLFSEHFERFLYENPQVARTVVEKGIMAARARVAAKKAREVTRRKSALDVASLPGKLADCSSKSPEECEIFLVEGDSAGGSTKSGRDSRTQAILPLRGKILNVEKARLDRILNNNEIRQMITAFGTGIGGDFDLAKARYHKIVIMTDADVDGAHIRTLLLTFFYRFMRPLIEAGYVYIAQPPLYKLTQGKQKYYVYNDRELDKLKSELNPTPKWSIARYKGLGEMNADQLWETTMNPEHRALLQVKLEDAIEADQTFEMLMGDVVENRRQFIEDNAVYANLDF
DNA gyrase, sequence (P20831 whole entry): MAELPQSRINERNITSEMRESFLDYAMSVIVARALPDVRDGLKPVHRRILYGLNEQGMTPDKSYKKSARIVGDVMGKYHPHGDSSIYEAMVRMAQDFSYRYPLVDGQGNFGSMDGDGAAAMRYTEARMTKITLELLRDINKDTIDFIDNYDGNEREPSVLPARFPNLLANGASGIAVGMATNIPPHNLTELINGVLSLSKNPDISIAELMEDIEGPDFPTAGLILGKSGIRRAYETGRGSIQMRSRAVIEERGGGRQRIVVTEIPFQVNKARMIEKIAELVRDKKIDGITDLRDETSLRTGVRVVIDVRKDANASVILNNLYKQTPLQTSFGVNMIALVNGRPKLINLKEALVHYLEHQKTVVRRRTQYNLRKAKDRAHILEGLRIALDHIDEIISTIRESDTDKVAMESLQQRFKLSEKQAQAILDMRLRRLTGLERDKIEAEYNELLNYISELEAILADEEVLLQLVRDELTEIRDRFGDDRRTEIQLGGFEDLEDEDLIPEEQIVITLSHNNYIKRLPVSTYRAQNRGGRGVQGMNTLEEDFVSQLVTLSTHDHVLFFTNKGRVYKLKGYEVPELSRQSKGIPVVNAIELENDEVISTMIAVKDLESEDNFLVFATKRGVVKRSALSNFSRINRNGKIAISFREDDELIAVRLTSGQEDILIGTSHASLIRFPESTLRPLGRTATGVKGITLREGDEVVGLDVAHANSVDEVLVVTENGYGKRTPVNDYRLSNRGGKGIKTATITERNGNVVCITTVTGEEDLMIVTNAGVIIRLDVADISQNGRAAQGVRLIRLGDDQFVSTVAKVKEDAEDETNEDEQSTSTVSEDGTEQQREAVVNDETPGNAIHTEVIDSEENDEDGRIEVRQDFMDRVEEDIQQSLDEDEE

As to `CCNC(=O)Nc1nc2cc(-c3cnc(N4CCC(C(=O)O)(S(C)(=O)=O)CC4)nc3)cc(-c3ccccn3)c2s1`, the MIC with Streptococcus pyogenes is 4 µg/mL (≈ 6.88 µM); in the series with Haemophilus influenzae, more than 16 µg/mL; with Staphylococcus aureus, more than 16 µg/mL; in the series with Enterococcus faecalis, 4 µg/mL (≈ 6.88 µM). Further, in series [1], the IC50 was determined as 0.015 µg/mL (≈ 0.0258 µM). The solubility (kinetic) at 24 h in series [2] was more than 800 µg/mL.
Consider `CCNC(=O)Nc1nc2cc(-c3cnc(N4CCCCC4(C)C(=O)O)nc3)cc(-c3ccccn3)c2s1` (configuration not stated), for which the MIC turned out to be 0.5 µg/mL (≈ 0.966 µM) with Streptococcus pyogenes, 8 µg/mL (≈ 15.5 µM) with Haemophilus influenzae, 0.5 µg/mL (≈ 0.966 µM) with Staphylococcus aureus and 0.5 µg/mL (≈ 0.966 µM) in the series on Enterococcus faecalis. The molecule further yielded a half-inhibitory concentration (IC50) in series [1] of 0.007 µg/mL (≈ 0.0135 µM). This molecule displayed a solubility (kinetic) at 24 h in series [2] of 6.25 µg/mL (≈ 12.1 µM).
Consider `CCNC(=O)Nc1nc2cc(-c3cnc(N4CCC(C(=O)O)(C(F)(F)F)CC4)nc3)cc(-c3ccccn3)c2s1`, for which the MIC amounted to 0.25 µg/mL (≈ 0.437 µM) in the series with Streptococcus pyogenes, 16 µg/mL (≈ 28 µM) in the series on Haemophilus influenzae, 2 µg/mL (≈ 3.5 µM) with Staphylococcus aureus and 0.25 µg/mL (≈ 0.437 µM) in the series on Enterococcus faecalis. The same molecule registered a kinetic solubility at 24 h in series [2] of more than 800 µg/mL. At DNA gyrase, this molecule gave a half-inhibitory concentration (IC50) of 28 nM.
For `CCNC(=O)Nc1nc2cc(-c3ccc(C(=O)O)nc3)cc(-c3ccccn3)c2s1`, in series [2], the solubility (kinetic) at 24 h stood at 50 µg/mL (≈ 119 µM). The molecule also gave an IC50 against DNA gyrase of 2.38 nM. For the same molecule, the MIC in the series on Enterococcus faecalis was 0.12 µg/mL (≈ 0.286 µM).
For the molecule `CCNC(=O)Nc1nc2cc(-c3cnc(N4CCCC(C)(C(=O)O)CC4)nc3)cc(-c3ccccn3)c2s1` (configuration not stated), the MIC is 0.12 µg/mL (≈ 0.226 µM) with Streptococcus pyogenes, 8 µg/mL (≈ 15 µM) with Haemophilus influenzae and 0.12 µg/mL (≈ 0.226 µM) with Staphylococcus aureus. Further, in series [3], the CLint scaled at 10 µM was less than 5.8 mL/min/kg. Besides, the kinetic solubility at 24 h in series [2] was more than 800 µg/mL. In addition, the half-inhibitory concentration (IC50) at DNA gyrase was 11.3 nM.
Regarding `CCNC(=O)Nc1nc2cc(-c3nc(N4CCC(C)(C(=O)O)CC4)ns3)cc(-c3ccccn3)c2s1`, the MIC in the series with Streptococcus pyogenes is 1 µg/mL (≈ 1.91 µM); in the series on Haemophilus influenzae, more than 16 µg/mL; in the series on Staphylococcus aureus, 1 µg/mL (≈ 1.91 µM). On DNA gyrase, this molecule had a half-maximal inhibitory concentration (IC50) of 107 nM.
For `CCNC(=O)Nc1nc2cc(-c3cccnc3)cc(-c3ccccn3)c2s1`, the kinetic solubility at 24 h in series [2] is 6.25 µg/mL (≈ 16.6 µM). This molecule also had a 50% inhibitory concentration (IC50) on DNA gyrase of 37.3 nM. Moreover, the MIC with Enterococcus faecalis was found to be 0.12 µg/mL (≈ 0.32 µM).
Turning to `CCNC(=O)Nc1nc2cc(-c3cnc(N4CCC(C)(C(=O)O)CC4)cn3)cc(-c3ccccn3)c2s1`, the MIC in the series on Streptococcus pyogenes amounted to 0.12 µg/mL (≈ 0.232 µM); in the series with Haemophilus influenzae, 8 µg/mL (≈ 15.5 µM); with Staphylococcus aureus, 0.5 µg/mL (≈ 0.966 µM); in the series with Enterococcus faecalis it was 0.03 µg/mL (≈ 0.058 µM). Besides, in series [3], the CLint scaled at 10 µM was less than 5.8 mL/min/kg. In series [2], this molecule gave a kinetic solubility at 24 h of more than 800 µg/mL. For the same molecule, at DNA gyrase, the concentration for half-maximal inhibition (IC50) was 38.6 nM.
As to `CCNC(=O)Nc1nc2cc(-c3cnc(N4CCCC4(C)C(=O)O)nc3)cc(-c3ccccn3)c2s1` (configuration not stated), the MIC was 0.06 µg/mL (≈ 0.119 µM) with Streptococcus pyogenes, 1 µg/mL (≈ 1.99 µM) in the series with Haemophilus influenzae, 0.5 µg/mL (≈ 0.993 µM) with Staphylococcus aureus and 0.25 µg/mL (≈ 0.496 µM) with Enterococcus faecalis. The same molecule registered a solubility (kinetic) at 24 h in series [2] of more than 800 µg/mL. Moreover, the IC50 against DNA gyrase was 9.93 nM.

Usually IC50 stands for the point on the concentration scale where inhibition reaches its midpoint. Lower therefore signals higher potency. As a reminder, the solubility (kinetic) is solubility judged after dilution from a stock solution rather than from solid.
